CCR6 antag – antagonists of human CCR6 receptor; AID 493098; CHO-K1 CCR6 PathHunter beta-arrestin, luminescence, CCL20-stimulated; actives 0.49% (n = 340,000); inhibition, % at 20 µM;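 active = compounds whose inhibition of the agonist-driven luminescence signal at 20 µM reaches about 50%, limit read from the data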;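 also: cells stimulated with CCL20 at 14 nM final; plate controls were DMSO with CCL20 for no effect and DMSO without agonist for full effect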
APJ agonist – agonists of human APJ apelin receptor; actives 0.11% (n = 330,000); activation, % at 20 µM; CHO-K1 APJ PathHunter beta-arrestin, luminescence; 0% DMSO wells, 100% apelin;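 active = activation more than six SD over the plate average, tested at 20 µM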;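 also: 0% = DMSO alone and 100% = apelin-13 at 10 nM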
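Incubation: overnight seeding, 90 min compound at 25 °C, 1 h detection; test system: PathHunter CHO-K1 APJ (AGTRL-1) beta-arrestin reporter cells; amount: 1000 cells/well; doses: one dose, 20 µM compound, 1% DMSO; measured by: beta-gal luminescence; measure: agonist-driven arrestin binding to APJ; benchmarks: negative DMSO alone, positive Apelin-13 at 10 nM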
APJ antag – APJ receptor antagonism; CHO-K1 APJ beta-arrestin complementation, luminescence; inhibition, % at 20 µM; actives 0.32% (n = 330,000); AID 2521;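 active = inhibition above about 40% at 20 µM, limit read from the data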;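 also: cells challenged with 10 nM apelin-13 agonist together with compound; plate controls were apelin-13 plus DMSO wells for no effect and DMSO wells lacking apelin-13 for full effect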
EBI2 antag – antagonists of human EBI2 receptor. P32249. EBI2 beta-arrestin recruitment, luminescence, 7a,25-OHC stimulated. inhibition, % at 5 µM. actives 0.81% (n = 360,000). AID 651636; in the data active = inhibition above about 38%;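 also: enzyme fragment complementation signal reports receptor beta-arrestin coupling in cells; 0% = agonist plus DMSO wells and 100% = wells without agonist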
CXCR6 inh – inhibitors of human CXCR6 receptor | O00574 | CHO-K1 PathHunter CXCR6 beta-arrestin, luminescence | inhibition, % at 20 µM | actives 0.36% (n = 360,000) | AID 602244; in the data active = inhibition above about 34%, passing the limit was not always enough;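 also: antagonist mode with CXCL16 agonist at 10 nM final; 0% = 10 nM CXCL16 with DMSO and 100% = unstimulated wells without agonist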
Target sequence (O00574 whole entry, looked up): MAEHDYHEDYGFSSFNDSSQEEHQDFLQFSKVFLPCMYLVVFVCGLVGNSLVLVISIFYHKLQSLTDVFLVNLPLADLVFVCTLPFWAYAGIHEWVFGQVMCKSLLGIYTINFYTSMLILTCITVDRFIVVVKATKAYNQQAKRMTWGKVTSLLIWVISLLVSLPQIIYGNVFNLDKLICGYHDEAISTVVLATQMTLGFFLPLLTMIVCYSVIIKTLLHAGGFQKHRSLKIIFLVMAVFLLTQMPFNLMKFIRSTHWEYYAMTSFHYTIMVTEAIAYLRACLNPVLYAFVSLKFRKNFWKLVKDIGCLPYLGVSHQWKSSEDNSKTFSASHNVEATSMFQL
HTR2A ag – activates the mouse 5-HT2A serotonin receptor | CHO-K1 mHTR2A beta-arrestin complementation, luminescence; percent of 30 µM serotonin response | activation, % at 7.6 µM | actives 0.66% (n = 360,000);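 active = activation above a run cutoff, the mean activation of all tested compounds plus 3 SD, cut at about 14% in these data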;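 also: 0% = plate median of compound wells and 100% = 30 µM serotonin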
EBI2 conf – confirmation of human EBI2 receptor antagonists | shares compounds with EBI2 antag | EBI2 beta-arrestin luminescence, 7a,25-OHC antagonism | inhibition, % at 5 µM | actives 29% (n = 2,400) | AID 651997;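 active = inhibition of at least 50%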
EBI2 ag – activates EBI2, counter-screen for EBI2 antagonists; activation, % at 5 µM; 2,400 tested, under 10 active; EBI2-expressing cells, agonist mode, luminescence, 60 min; 0% vehicle, 100% 7α,25-dihydroxycholesterol control; AID 652000; shares compounds with EBI2 antag;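 active = activation of at least 50%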
bGal cs – counter-screen for EBI2 antagonists: E. coli beta-galactosidase inhibition; inhibition, % at 5 µM; purified beta-galactosidase, luminescent Galacton Star, 15 min; AID 652176; shares compounds with EBI2 antag; actives 1% (n = 2,400);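 active = replicate-average signal at least 3 plate SD below neutral wells, shown as high inhibition, flagging enzyme-inhibiting false positives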;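 also: 0% = DMSO wells with enzyme and 100% = wells lacking enzyme; higher means stronger loss of beta-gal luminescence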
Numbers without * were called inactive; . = no result given. Hits are enriched below; roughly 2.1% of the tested compounds scored in any of these assays.

SMILES	CCR6 antag	APJ agonist	APJ antag	EBI2 antag	CXCR6 inh	HTR2A ag	EBI2 conf	EBI2 ag	bGal cs
CCOC(=O)C(=O)Nc1cc(C(=O)OC)cc(C(=O)OC)c1	7.0	-0.1	6.1	11.0	-8.1	7.4	.	.	.
COC(=O)c1c(NC(NC(=O)CC(C)C)C(Cl)(Cl)Cl)sc2c1CCC2 (stereo unspecified)	1.8	1.1	16.9	64.2*	-2.2	-1.8	12.5	0.5	6.2
O=C(c1ccc2ccccc2c1)N1CCN(S(=O)(=O)/C=C/c2ccccc2)CC1	21.5	-2.7	8.0	90.0*	0.7	-3.9	77.1*	0.2	-5.5
CCOCCn1c(CN2CCN(C(c3ccccc3)c3ccccc3)CC2)nc2c1c(=O)n(C)c(=O)n2C	2.6	-2.6	1.8	5.4	10.8	1.5	.	.	.
COc1cc2nc(CN3CCN(S(=O)(=O)c4cc(C)ccc4C)CC3)[nH]c(=O)c2cc1OC	13.7	-2.8	10.2	59.7*	3.1	0.5	36.7	1.6	1.4
Cc1cccc(C)c1N(CC(=O)Nc1cc(Cl)ccc1Oc1ccccc1)S(C)(=O)=O	12.2	-1.4	16.3	47.1*	4.6	-1.2	11.6	-0.2	8.2
COc1ccc(-n2c(-c3ccco3)nc3c(cnn3-c3ccc(C)cc3)c2=O)cc1	4.3	1.2	8.0	42.8*	7.4	3.2	38.2	0.4	0.0
CCS(=O)(=O)N1Cc2cc(C(=O)N(C)C)nc(-c3cccc(-c4ccc(F)cc4)c3)c2[C@@H]1CCO	.	.	.	0.8	1.3	2.3	.	.	.
O=C(CCCc1ccccc1)NCc1ccc2c(c1)OCO2	15.2	-1.2	12.6	0.8	-4.6	2.0	.	.	.
CCCCN1CCCC1CNC(=O)c1cc(C#N)c2ccccc2c1OC (stereo unspecified)	.	-7.3	13.9	.	.	.	.	.	.
COc1cc(CCC(=O)N2CC(C)OC(C)C2)cc(OC)c1OC (stereo unspecified)	0.5	-3.5	-4.7	-7.1	1.5	2.0	.	.	.
Cc1ccc(NC(=S)N2CCC(c3ccc(C)cc3)C2)cc1 (stereo unspecified)	-4.3	-2.3	10.9	16.7	6.9	-1.4	.	.	.
COc1ccc(OCC(O)CN2CCN(c3ccc(Cl)cc3)CC2)cc1 (stereo unspecified)	-6.2	-4.0	-9.5	46.7*	-4.2	-8.2	33.9	-1.0	-7.3
Cc1ccc(C2=NC(=O)/C(=C/c3cc(O)c(O)c(Br)c3)S2)cc1	48.5	-7.8	22.0	4.1	32.4	-0.8	.	.	.
CC1=NN(c2ccc(Cl)cc2)C(=O)C1C(c1ccccc1O)c1c(C)[nH]n(-c2ccc(Cl)cc2)c1=O (stereo unspecified)	-3.0	0.2	3.1	64.7*	25.0	-3.9	34.5	0.7	-6.5
CN1CCN(/N=C/c2c3ccccc3c(Cl)c3ccccc23)CC1	1.0	-0.9	-6.7	-4.9	-6.5	-5.5	.	.	.
COc1cc2nc(CN3CCN(S(=O)(=O)c4ccc(Cl)cc4)CC3)[nH]c(=O)c2cc1OC	4.8	0.6	13.9	55.9*	8.1	4.3	30.7	1.5	3.7
Cc1ccc(Nc2ccc(C(=O)NCCc3ccccc3)cn2)cc1	6.7	-2.4	8.8	83.1*	-4.5	-6.0	58.3*	-1.1	-8.6
Cc1ccc2c(c1)[C@H]1[C@H](CO2)[C@H](c2ccccc2)[C@]2(C)C(=O)N(Cc3ccc(Cl)cc3)CC(=O)N12	13.7	-2.6	-2.4	47.8*	8.2	4.2	30.8	-1.3	-9.2
CCOC(=O)C1CCN(c2nc3ccccc3nc2C(C#N)C(=O)OCCOC)CC1 (stereo unspecified)	27.5	-4.6	18.1	22.1	12.9	4.5	.	.	.
c1ccc(CCNc2ncnc3scc(C4COc5ccccc5O4)c23)cc1 (stereo unspecified)	3.6	-3.5	14.2	86.8*	-5.9	-7.8	55.3*	1.2	-1.2
COc1cc(Br)cc(/C=C/c2ccc3cccc(O)c3n2)c1OC	36.0	-7.7	27.0	32.0	20.9	7.7	.	.	.
COCCNc1nc(NCCNC(C)=O)c2sc(-c3ccccc3)cc2n1	.	.	.	-4.1	-2.3	6.0	.	.	.
O=C(Nc1nc(-c2ccc(Oc3ccccc3)cc2)cs1)C1=COCCO1	9.2	-1.5	7.4	73.7*	-9.6	-5.1	31.9	-1.0	8.4

Compound activity from PubChem.
